# Published values gathered from unrelated publications.
# Lines come from different studies, so protocols differ.
# PIK3C2A: Phosphatidylinositol 4-phosphate 3-kinase C2 domain-containing subunit alpha (PIK3C2A, Homo sapiens, UniProt O00443)
# ALOX12: Polyunsaturated fatty acid lipoxygenase ALOX12 (ALOX12, Homo sapiens, UniProt P18054)
Structure (SMILES),target,test,test system,setting,quantity,value
Cn1cc(-c2cccc(N3CCc4c(sc5c4CC(C)(C)C5)C3=O)c2CO)cc(Nc2ccncn2)c1=O,PIK3C2A,"enzyme activity, inhibitor",,1 µM,inhibition,0%
CCCCCc1cc(O)c(C/C=C(\C)CCC=C(C)C)c(O)c1,ALOX12,"enzyme activity in cells, inhibitor",PMNL,10 µM,remaining activity,152%
Nc1ncc(-c2nc(N3CCOCC3)nc(N3CCOCC3)n2)c(C(F)F)n1,"Serine/threonine-protein kinase RIO2 (RIOK2, Homo sapiens, UniProt Q9BVS4)","binding, competition with immobilised ligand",,10 µM,remaining binding,51%
CCN(CC)CCCC[C@H](NC(=O)[C@H](CC(C)C)NC(=O)[C@H](C)NC(=O)[C@H](Cc1ccccc1)NC(=O)c1ccc(C(C)(C)C)cc1)C(=O)N[C@@H](CO)C(=O)OC,"Nociceptin receptor (OPRL1, Homo sapiens, UniProt P41146)","ligand displacement, radioligand",,10 µM,remaining binding,76.8%
C#Cc1n[nH]c2c(-c3cn([C@@H](C)c4ccccc4)c(=O)[nH]c3=O)cc(F)cc12,"Mitogen-activated protein kinase 14 (MAPK14, Homo sapiens, UniProt Q16539)","enzyme activity, inhibitor",,0.1 µM,inhibition,2.1%
Cn1cc(-c2cc(F)cc(N3CCn4c(cc5c4CCCC5)C3=O)c2CO)cc(Nc2ccc(N3CCN(C4COC4)CC3)cn2)c1=O,"Phosphatidylinositol 3-kinase catalytic subunit type 3 (PIK3C3, Homo sapiens, UniProt Q8NEB9)","enzyme activity, inhibitor",,0.1 µM,inhibition,-1%
COc1cc(Nc2ncc(F)c(Nc3ccc4c(n3)NC(=O)C(C)(C)O4)n2)cc(OC)c1OC,"Serine/threonine-protein kinase PLK4 (PLK4, Homo sapiens, UniProt O00444)",binding,,10 µM,inhibition,100%
COc1ncccc1-c1cnn2ccc(N3CCN(C(=O)OC(C)C)CC3)nc12,"Mitogen-activated protein kinase kinase kinase 13 (MAP3K13, Homo sapiens, UniProt O43283)","binding, competition with immobilised ligand",,1 µM,remaining binding,98%
CCCCCc1cc(O)c2c(c1)OC(C)(CCC=C(C)C)C=C2 (stereo not drawn),ALOX12,"enzyme activity in cells, inhibitor",PMNL,10 µM,remaining activity,122%
Cc1nn(C)cc1-c1nc2c(N3CCN(Cc4ccc(Cl)cc4)CC3)c(Cl)cnc2[nH]1,"Cyclin-dependent kinase 14 (CDK14, Homo sapiens, UniProt O94921)","binding, competition with immobilised ligand",,1 µM,remaining binding,100%
C#Cc1n[nH]c2c(-c3cn(C(C)c4ccccn4)c(=O)[nH]c3=O)cc(F)cc12 (stereo not drawn),PIK3C2A,"enzyme activity, inhibitor",,1 µM,inhibition,8.9%
O=C(Nc1cccnn1)N1CCN([C@@H]2CCOc3cc(C(F)(F)F)ccc32)CC1,"Apelin receptor (APLNR, Homo sapiens, UniProt P35414)",ligand displacement,,20 µM,inhibition,-1%
